Our source for the IC50 values is ChEMBL document CHEMBL1124758, “Renin inhibitory peptides. A beta-aspartyl residue as a replacement for the histidyl residue at the P-2 site” (J Med Chem, 1990).

pIC50: −log10 of the molar value.

The target of the experiment is T1, Renin (Homo sapiens, UniProt P00797).
T1 sequence (P00797 whole entry): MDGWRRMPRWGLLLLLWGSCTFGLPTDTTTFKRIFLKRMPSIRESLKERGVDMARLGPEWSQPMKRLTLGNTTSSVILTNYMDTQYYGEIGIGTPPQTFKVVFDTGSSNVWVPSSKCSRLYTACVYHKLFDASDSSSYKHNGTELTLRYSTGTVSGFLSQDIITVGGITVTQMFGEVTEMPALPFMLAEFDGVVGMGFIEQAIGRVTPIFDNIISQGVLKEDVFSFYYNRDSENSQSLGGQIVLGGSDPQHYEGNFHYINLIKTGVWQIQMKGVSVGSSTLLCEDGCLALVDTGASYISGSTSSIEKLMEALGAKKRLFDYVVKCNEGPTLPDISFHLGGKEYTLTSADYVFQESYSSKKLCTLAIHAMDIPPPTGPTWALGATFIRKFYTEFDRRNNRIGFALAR
The experiment can be described thus: Inhibition of human plasma renin at pH 6. Type of experiment: cell-free. Put shortly:
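Human plasma incubated with phenylmethanesulfonyl fluoride and maleate buffer (pH 6.0) plus peptide in 1% Tween 80/water vehicle, 90 min at 37 °C, for angiotensin I generation. Angiotensin I measured by radioimmunoassay kit. Percent inhibition from plasma renin activity versus control tubes. IC50 estimated from semilog plot of three or four peptide concentrations.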

In general, pIC50 refers to the IC50 on a negative log10 scale, so that one unit is a factor of ten. `CC[C@@H](C)[C@H](NC(=O)[C@@H](CC(O)[C@H](CC1CCCCC1)NC(=O)[C@@H](CC(=O)O)NC(=O)COc1ccccc1)C(C)C)C(=O)N(C)c1ccccn1` (some centres undefined): the pIC50 is 9.47. In turn, `CC[C@@H](C)[C@H](NC(=O)[C@@H](CC(O)[C@H](CC(C)C)NC(=O)[C@@H](CC(=O)O)NC(=O)COc1ccccc1)C(C)C)C(=O)N(C)c1ccccn1` (some centres undefined) gave a pIC50 of 8.72. For the molecule `CC[C@@H](C)[C@H](NC(=O)[C@@H](CC(O)[C@H](CC(C)C)NC(=O)[C@H](Cc1c[nH]cn1)NC(=O)COc1ccccc1)C(C)C)C(=O)N(C)c1ccccn1` (some centres undefined), the pIC50 was 8.07. With `CC[C@@H](C)[C@H](NC(=O)[C@@H](CC(O)[C@H](CC(C)C)NC(=O)C(C(=O)COc1ccccc1)C(O)C(=O)O)C(C)C)C(=O)N(C)c1ccccn1` (some centres undefined), the pIC50 was 9.15. As to `CC[C@@H](C)[C@H](NC(=O)[C@@H](CC(O)[C@H](CC(C)C)NC(=O)C(C(=O)Cc1ccccc1)C(O)C(=O)O)C(C)C)C(=O)N(C)c1ccccn1` (some centres undefined), the pIC50 is 8.92. As for `CC[C@@H](C)[C@H](NC(=O)[C@@H](CC(O)[C@H](CC1CCCCC1)NC(=O)[C@@H](CC(=O)O)NC(=O)Cc1ccccc1)C(C)C)C(=O)N(C)c1ccccn1` (some centres undefined), the pIC50 was 8.70. `CC[C@@H](C)[C@H](NC(=O)[C@@H](CC(O)[C@H](CC(C)C)NC(=O)[C@H](Cc1c[nH]cn1)NC(=O)Cc1ccccc1)C(C)C)C(=O)N(C)c1ccccn1` (some centres undefined) had a pIC50 of 6.66. As to `CC[C@@H](C)[C@H](NC(=O)[C@@H](CC(O)[C@H](CC(C)C)NC(=O)[C@@H](CC(=O)O)NC(=O)Cc1ccccc1)C(C)C)C(=O)N(C)c1ccccn1` (some centres undefined), the pIC50 is 8.46. Turning to `CC[C@@H](C)CNC(=O)[C@@H](CC(O)[C@H](CC(C)C)NC(=O)C(C(=O)COc1ccccc1)C(O)C(=O)O)C(C)C` (some centres undefined), the pIC50 was 8.66. The molecule `CC[C@@H](C)CNC(=O)[C@@H](NC(O)[C@@H](CC(=O)[C@H](CC(=O)O)NC(=O)COc1ccccc1)CC1CCCCC1)C(C)C` (some centres undefined) gave a pIC50 of 8.28.

In turn, `CC[C@@H](C)CNC(=O)[C@@H](CC(O)[C@H](CC(C)C)NC(=O)C(C(=O)Cc1ccccc1)C(O)C(=O)O)C(C)C` (some centres undefined) gave a pIC50 of 8.22.

Consider `CC[C@@H](C)CNC(=O)[C@@H](CC(O)[C@H](CC(C)C)NC(=O)[C@@H](CC(=O)O)NC(=O)COc1ccccc1)C(C)C` (some centres undefined), for which the pIC50 was 7.70. Molecule `CC[C@@H](C)CNC(=O)[C@@H](CC(O)[C@H](CC1CCCCC1)NC(=O)C(C(=O)COc1ccccc1)C(O)C(=O)O)C(C)C` (some centres undefined) gave a pIC50 of 8.44. In the case of `CC[C@@H](C)[C@H](NC(=O)[C@@H](CC(O)[C@H](CC(C)C)NC(=O)C(CC(=O)O)NC(=O)Cc1ccccc1)C(C)C)C(=O)N(C)c1ccccn1` (stereo in doubt) it was 7.77.
